ChEMBL document CHEMBL1144519, “A Pd(0) based cross-coupling approach to the synthesis of 2-amidopurines and their evaluation as CDK inhibitors” (Bioorg Med Chem, 2007)

Key:
[1] = Inhibition of CDK1/Cyclin B from M phase starfish oocytes; design: species or system Marthasterias glacialis; conditions: oocyte
Procedure, shortened: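 CDK1/cyclin B extracted in homogenization buffer from M-phase Marthasterias glacialis oocytes and affinity-purified on p9CKShs1-Sepharose, eluted with free p9CKShs1. Read-out was P81 phosphocellulose binding, phosphoric acid washes and scintillation counting. Values are blank-subtracted, % of uninhibited activity, with DMSO controls.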

[2] = biological target: Cyclin-dependent kinase 5/CDK5 activator 1 (Homo sapiens, UniProt Q00535); assay: Inhibition of recombinant mammalian CDK5/p25 expressed in Escherichia coli
Chain of Cyclin-dependent kinase 5/CDK5 activator 1 (Q00535 whole entry, the tested form may be a part): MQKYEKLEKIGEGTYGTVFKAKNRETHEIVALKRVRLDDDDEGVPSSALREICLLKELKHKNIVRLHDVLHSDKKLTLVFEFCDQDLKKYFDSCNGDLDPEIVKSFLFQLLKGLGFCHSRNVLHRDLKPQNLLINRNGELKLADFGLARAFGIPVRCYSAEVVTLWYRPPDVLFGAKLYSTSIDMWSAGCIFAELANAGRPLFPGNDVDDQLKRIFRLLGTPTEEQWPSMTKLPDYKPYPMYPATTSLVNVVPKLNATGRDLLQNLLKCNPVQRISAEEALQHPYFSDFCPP
Chain of Cyclin-dependent kinase 5/CDK5 activator 1 (Q15078 whole entry, further chain, the tested form may be a part): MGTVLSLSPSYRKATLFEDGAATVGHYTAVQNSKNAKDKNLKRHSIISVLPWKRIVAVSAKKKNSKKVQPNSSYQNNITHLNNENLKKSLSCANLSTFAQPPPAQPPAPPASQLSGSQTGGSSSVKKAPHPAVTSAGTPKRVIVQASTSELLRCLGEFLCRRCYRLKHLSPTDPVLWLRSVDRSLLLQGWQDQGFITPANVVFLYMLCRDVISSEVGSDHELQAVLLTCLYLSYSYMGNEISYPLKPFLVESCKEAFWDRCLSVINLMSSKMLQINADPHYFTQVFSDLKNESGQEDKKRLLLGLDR
Procedure, shortened: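 Kinase was CDK5 with p25, a truncated p35 activator. Phosphate incorporation was measured on P81 phosphocellulose paper by scintillation counting. Activity is blank-corrected and expressed as % of activity without inhibitor, with DMSO controls.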

**Q.** Which results are given for `COCCNc1nc(C(=O)NC(C)C)nc2c1ncn2C(C)C`?
**A.** IC50 [1]: 8300 nM; IC50 [2]: 13000 nM

**Q.** Which IC50 [1] does the source give for `COc1ccc(CNc2nc(NC(=O)CC(C)=O)nc3c2ncn3C(C)C)cc1` here?
**A.** Its IC50 is 2400 nM.

**Q.** And the IC50 [2]?
**A.** Its IC50 is 1600 nM.

**Q.** For `COCCNc1nc(NC(=O)c2ccc(OC)cc2)nc2c1ncn2C(C)C`, which IC50 [1] is on record?
**A.** Its IC50 is > 10000 nM.

**Q.** Which IC50 [2] does the source give for `COCCNc1nc(NC(=O)C(C)C)nc2c1ncn2C(C)C` here?
**A.** Its IC50 is 7000 nM.

**Q.** Which IC50 [1] does the source give for `COCCNc1nc(NC(=O)CC(C)=O)nc2c1ncn2C(C)C` here?
**A.** Its IC50 is > 10000 nM.

**Q.** Which results are given for `COCCNc1nc(NC(=O)CC(C)C)nc2c1ncn2C(C)C`?
**A.** IC50 [1]: 9600 nM; IC50 [2]: 6600 nM

**Q.** Which results are given for `CC(C)NC(=O)c1nc(NCc2ccc(Cl)cc2)c2ncn(C(C)C)c2n1`?
**A.** IC50 [1]: 1700 nM; IC50 [2]: 2000 nM

**Q.** For `COc1ccc(CNc2nc(C(=O)NCC(C)C)nc3c2ncn3C(C)C)cc1`, which IC50 [1] is on record?
**A.** Its IC50 is 2400 nM.

**Q.** And the IC50 [2]?
**A.** Its IC50 is 2100 nM.

**Q.** With `COc1ccc(C(=O)Nc2nc(NCc3ccc(Cl)cc3)c3ncn(C(C)C)c3n2)cc1` as the compound, how does the IC50 [1] read?
**A.** Its IC50 is 40000 nM.

**Q.** What about the IC50 [2] of the same compound?
**A.** The IC50 was 19000 nM.

**Q.** With `COc1ccc(CNc2nc(NC(=O)CC(C)C)nc3c2ncn3C(C)C)cc1` as the compound, how does the IC50 [1] read?
**A.** The IC50 was 2300 nM.

**Q.** And the IC50 [2]?
**A.** The IC50 was 1800 nM.

**Q.** What does the source list for `COc1ccc(CNc2nc(NC(=O)C(C)C)nc3c2ncn3C(C)C)cc1`?
**A.** IC50 [1]: 940 nM; IC50 [2]: 1300 nM

**Q.** Which IC50 [1] does the source give for `COc1ccc(CNc2nc(NC(=O)c3ccc(OC)cc3)nc3c2ncn3C(C)C)cc1` here?
**A.** The IC50 was 4600 nM.

**Q.** And the IC50 [2]?
**A.** Its IC50 is 3400 nM.

**Q.** Which results are given for `CCCC(=O)Nc1nc(NCCOC)c2ncn(C(C)C)c2n1`?
**A.** IC50 [1]: 13000 nM; IC50 [2]: 10000 nM

**Q.** Which IC50 [1] does the source give for `CC(C)C(=O)Nc1nc(NCc2ccc(Cl)cc2)c2ncn(C(C)C)c2n1` here?
**A.** The IC50 was 1200 nM.

**Q.** And the IC50 [2]?
**A.** The IC50 was 900 nM.

**Q.** What does the source list for `COc1ccc(CNc2nc(C(=O)NC(C)C)nc3c2ncn3C(C)C)cc1`?
**A.** IC50 [1]: 2300 nM; IC50 [2]: 2400 nM

**Q.** For `CCCC(=O)Nc1nc(NCc2ccc(Cl)cc2)c2ncn(C(C)C)c2n1`, which IC50 [1] is on record?
**A.** The IC50 was 2900 nM.

**Q.** And the IC50 [2]?
**A.** The IC50 was 2100 nM.

**Q.** Which IC50 [1] does the source give for `COCCNc1nc(C(=O)NCC(C)C)nc2c1ncn2C(C)C` here?
**A.** Its IC50 is 7200 nM.

**Q.** And the IC50 [2]?
**A.** Its IC50 is 16000 nM.

**Q.** Which results are given for `CCCC(=O)Nc1nc(NCc2ccc(OC)cc2)c2ncn(C(C)C)c2n1`?
**A.** IC50 [1]: 4400 nM; IC50 [2]: 3900 nM

**Q.** What does the source list for `CC(C)CC(=O)Nc1nc(NCc2ccc(Cl)cc2)c2ncn(C(C)C)c2n1`?
**A.** IC50 [1]: 3000 nM; IC50 [2]: 1600 nM
